Measurements collected from several papers.
Protocols differ between the studies behind these lines.

O=C(Nc1cc(F)c(F)c(F)c1)c1ccc(F)c(S(=O)(=O)NCc2cccc(B(O)O)c2)c1
Tmax (male Sprague-Dawley rat, plasma; oral, 20 mg/kg): 0.38 h

CCOC(=O)[C@@]12C[C@@H]1[C@@H](n1ccc3c(NC)nc(C#Cc4ccc(Cl)s4)nc31)[C@H](O)[C@@H]2O
Tmax (male Sprague-Dawley rat, plasma; oral, 10 mg/kg): 1.17 h

COCCOC(=O)C1=C(C)NC(C)=C(C(=O)OC(C)C)C1c1cccc([N+](=O)[O-])c1 (centres unmarked)
Tmax (male Sprague-Dawley rat, plasma; oral, 12 mg/kg): 0.33 h

Cc1c(-c2ccccc2)cccc1N1C(=O)c2cc(CN[C@H](C(=O)O)C(C)O)c(OCc3cccc(C#N)c3)cc2C1=O (some centres unmarked)
Tmax (Sprague-Dawley rat, plasma; oral, 50 mg/kg): 0.53 h

N#Cc1[nH]nnc1-c1cccc(-c2cc(F)cc(C(F)(F)F)c2)c1
Tmax (male Sprague-Dawley rat, plasma; oral, 10 mg/kg): 0.8 h

CC(C)(O)[C@H]1CC[C@H](Nc2ccc3ncc(-c4cccc(C(F)(F)F)c4)n3n2)CC1
Tmax (female Sprague-Dawley rat, plasma; oral, 40 mg/kg): 1 h

N#Cc1ccc(Nc2nc(N)cc(Oc3c(F)cc(-c4ccc(C#N)cc4)cc3F)n2)cc1
Tmax (Sprague-Dawley rat, plasma; oral, 5 mg/kg): 4 h

CCc1cc(OC)c2nccc(N3CCc4c(cc(Cn5ccnc5)cc4-c4cn(C)nc4C(F)(F)F)C3=O)c2c1
Tmax (male Sprague-Dawley rat, plasma; oral, 50 mg/kg): 1.7 h

CNC(=O)c1c(C)oc2cc(Oc3ncnc4cc(OC)c(OC)cc34)ccc12
Tmax (Sprague-Dawley rat, plasma; oral, 1 mg/kg, single dose): 4.25 h

CCc1cc(C(=O)NC)c2nccc(N3CCc4c(cc(Cn5ccnc5)cc4-c4cn(C)nc4C(F)(F)F)C3=O)c2c1
Tmax (male Sprague-Dawley rat, plasma; oral, 50 mg/kg): 1.7 h

CC(C)OC(=O)NC1CCN(Cc2cc(Cl)c3cccnc3c2O)CC1
Tmax (rat, blood; intraperitoneal, 30 mg/kg): 3 h

Cl.Clc1ccc2c(c1)nc(N1CCNCC1)n2Cc1ccccc1
Tmax (rat, plasma; oral, 5 mg/kg): 0.08 h

C=CC(=O)N1CC2CC(n3nc(-c4ccc(C(=O)Nc5ccccn5)cc4)c4c(N)ncnc43)CC2C1 (centres unmarked)
Tmax (male Wistar rat, plasma; oral, 300 mg/kg): 4 h

COc1nc(-c2cc(C)c(N[C@@H](C)c3cc(F)cc(F)c3)nn2)ccc1-n1cnc(C)c1
Tmax (male Sprague-Dawley rat, plasma; oral, 5 mg/kg, single dose): 5.3 h

C[C@H](Nc1ncnc2[nH]cnc12)c1cc2cccc(Cl)c2c(=O)n1-c1ccccc1
Tmax (male Wistar rat, plasma; oral, 25 mg/kg, single dose): 2 h

N#Cc1[nH]nnc1-c1csc(-c2ccc(Cl)cc2)n1
Tmax (male Sprague-Dawley rat, plasma; oral, 10 mg/kg): 1 h

Cc1cc(Nc2ccc(C(F)(F)F)nc2)n2nc(C(C)(F)F)nc2n1
Tmax (rat, plasma; oral, 200 mg/kg): 12 h
